The text below walks through data of ChEMBL document CHEMBL2203283, “Novel coumarin derivatives bearing N-benzyl pyridinium moiety: potent and dual binding site acetylcholinesterase inhibitors” (Bioorg Med Chem, 2012).

The structures appear in SMILES notation. ≈ marks a conversion by molar mass, not a printed value.

In test [1] the test system is Radical scavenging activity. Description: Antioxidant activity of compound assessed as DPPH radical scavenging activity. The format is functional. In outline:
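DPPH radical scavenging: compounds at five concentrations across a 0–25 range in methanol, mixed with 0.3 mM DPPH ethanol solution and left 30 min in the dark at room temperature. Absorbance read at 518 nm, with a compound-plus-methanol reading blank and a DPPH-plus-methanol negative control. % inhibition = [(A_B−A_A)/A_B]×100; IC50 calculated; ascorbic acid as reference.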
In general terms: The DPPH test is a chemical assay of radical scavenging.

Test [2] is described as follows: Antioxidant activity of compound assessed as ferric reducing antioxidant power. The test is classed as functional. In outline:
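Modified FRAP assay. Reagent mixed from 300 mM acetate buffer pH 3.6, 10 mM TPTZ in 40 mM HCl, and 20 mM ferric chloride hexahydrate solution. Ascorbic acid and BHT served as references.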

Test [3] can be described thus: Selectivity ratio of IC50 for equine serum BuChE to IC50 for electric eel AChE. In short, it runs like this:
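Ellman assay with electric eel AChE and equine serum BuChE, run by the same method. Compounds are diluted in 0.1 M phosphate buffer, pH 8.0, and preincubated 15 min at 25 °C. Substrate is acetylthiocholine iodide with DTNB, read as absorbance rate at 412 nm over 6 min. Five concentrations are tested in triplicate, with IC50 taken graphically. Ratio = IC50(BuChE)/IC50(AChE).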

In test [4] the target is Cholinesterase (Equus caballus, UniProt P81908). Description: Inhibition of equine serum BuChE using acetylthiocholine iodide as substrate by Ellman's method. In general terms: Ellman's reagent forms a yellow product with free thiols.
Cholinesterase, sequence (P81908 whole entry): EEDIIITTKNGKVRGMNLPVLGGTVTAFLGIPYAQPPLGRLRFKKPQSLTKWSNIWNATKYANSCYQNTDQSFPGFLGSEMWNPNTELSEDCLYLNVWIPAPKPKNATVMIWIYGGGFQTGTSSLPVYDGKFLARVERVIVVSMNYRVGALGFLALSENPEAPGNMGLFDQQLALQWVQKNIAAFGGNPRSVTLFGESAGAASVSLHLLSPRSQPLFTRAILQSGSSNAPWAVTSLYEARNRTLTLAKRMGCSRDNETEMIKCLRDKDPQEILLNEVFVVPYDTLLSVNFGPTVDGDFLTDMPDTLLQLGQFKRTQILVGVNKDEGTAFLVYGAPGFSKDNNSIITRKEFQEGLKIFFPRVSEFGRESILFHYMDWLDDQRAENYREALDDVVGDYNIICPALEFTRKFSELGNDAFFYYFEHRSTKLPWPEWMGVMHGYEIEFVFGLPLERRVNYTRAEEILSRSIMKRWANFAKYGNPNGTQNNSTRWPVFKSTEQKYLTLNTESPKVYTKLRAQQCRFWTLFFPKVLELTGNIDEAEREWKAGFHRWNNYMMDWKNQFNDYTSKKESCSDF
Test [5] has as its target Acetylcholinesterase (Electrophorus electricus, UniProt O42275). In words: Inhibition of electric eel AChE using acetylthiocholine iodide as substrate by Ellman's method.

Acetylcholinesterase, sequence (O42275 whole entry): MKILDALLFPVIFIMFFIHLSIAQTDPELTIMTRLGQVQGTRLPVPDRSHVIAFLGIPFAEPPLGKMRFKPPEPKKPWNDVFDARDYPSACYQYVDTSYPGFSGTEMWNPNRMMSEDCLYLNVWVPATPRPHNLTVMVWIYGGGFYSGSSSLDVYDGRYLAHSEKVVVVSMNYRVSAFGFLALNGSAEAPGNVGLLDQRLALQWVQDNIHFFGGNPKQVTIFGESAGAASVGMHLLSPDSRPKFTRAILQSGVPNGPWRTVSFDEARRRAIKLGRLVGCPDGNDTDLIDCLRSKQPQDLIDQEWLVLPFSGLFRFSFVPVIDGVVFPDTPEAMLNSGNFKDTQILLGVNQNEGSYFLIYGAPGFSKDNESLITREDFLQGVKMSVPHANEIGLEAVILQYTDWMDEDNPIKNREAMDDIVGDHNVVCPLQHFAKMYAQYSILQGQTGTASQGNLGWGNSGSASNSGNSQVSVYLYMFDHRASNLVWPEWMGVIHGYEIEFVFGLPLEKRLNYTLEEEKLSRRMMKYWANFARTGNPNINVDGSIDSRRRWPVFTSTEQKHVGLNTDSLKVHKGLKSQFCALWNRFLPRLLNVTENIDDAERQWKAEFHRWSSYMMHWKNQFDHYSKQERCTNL

`O=C1O[C@H]([C@@H](O)CO)C(O)=C1O` [ASCORBIC ACID]: the 50% inhibitory concentration (IC50) – broadly, the point on the concentration scale where inhibition reaches its midpoint – in test [1] was determined as 3.6 µg/mL (≈ 20.4 µM). In test [2], the Activity came to 1890.

As to `COc1cccc2cc(C(=O)/C=C/c3cc[n+](Cc4ccccc4C)cc3)c(=O)oc12.[Cl-]`, the results for the IC50 in test [1], in test [4] and in test [5] were greater than 25 µg/mL, 0.342 µM and 0.00016 µM, respectively. For the same compound, the Activity in test [2] is less than 150. In addition, the Ratio IC50 in test [3] worked out at 2140.

Regarding `COc1cccc2cc(C(=O)/C=C/c3cc[n+](Cc4ccccc4F)cc3)c(=O)oc12.[Br-]`, the 50% inhibitory concentration (IC50) in test [1] is greater than 25 µg/mL; in test [4] it was 0.329 µM; in test [5], 0.026 µM. Moreover, in test [2], the Activity is less than 150. For the same compound, the Ratio IC50 in test [3] was determined as 12.6.

Consider `COc1cccc2cc(C(=O)/C=C/c3cc[n+](Cc4cccc(F)c4)cc3)c(=O)oc12.[Cl-]`, for which the results for the IC50 in test [1], in test [4] and in test [5] were greater than 25 µg/mL, 2.1 µM and 0.00047 µM, respectively. Also, in test [2], the Activity was less than 150. Also, the Ratio IC50 in test [3] is 4470.

Regarding `COc1cccc2cc(C(=O)/C=C/c3cc[n+](Cc4ccc(CCl)cc4)cc3)c(=O)oc12.[Cl-]`, the IC50 in test [1] was greater than 25 µg/mL; in test [4], 15.1 µM; in test [5], 1.6 µM. Moreover, in test [2], the Activity was less than 150. Moreover, in test [3], the Ratio IC50 was 9.4.

As for `COc1cccc2cc(C(=O)/C=C/c3cc[n+](Cc4cccc(C#N)c4)cc3)c(=O)oc12.[Br-]`, the half-maximal inhibitory concentration (IC50) in test [1] was greater than 25 µg/mL; in test [4], 1 µM; in test [5] it was 0.076 µM. Further, the Activity in test [2] is less than 150. Besides, in test [3], the Ratio IC50 was 13.1.

On to `COc1cccc2cc(C(=O)/C=C/c3cc[n+](Cc4cccc(C)c4)cc3)c(=O)oc12.[Cl-]`, for which the IC50 in test [1] was greater than 25 µg/mL; in test [4] it was 11.2 µM; in test [5], 0.8 µM. Further, in test [2], the Activity was less than 150. The Ratio IC50 in test [3] came out at 14.

Turning to `COc1cccc2cc(C(=O)/C=C/c3cc[n+](Cc4ccc(F)cc4)cc3)c(=O)oc12.[Cl-]`, the concentration for half-maximal inhibition (IC50) in test [1] is greater than 25 µg/mL; in test [4] it was 0.931 µM; in test [5], 0.472 µM. Besides, the Activity in test [2] is less than 150. Besides, in test [3], the Ratio IC50 worked out at 1.97.

In the case of `O=C(/C=C/c1cc[n+](Cc2ccc(F)cc2)cc1)c1cc2cc(Br)ccc2oc1=O.[Cl-]`, the concentration for half-maximal inhibition (IC50) in test [1] was greater than 25 µg/mL; in test [4] it was 0.494 µM; in test [5], 0.00046 µM. Also, the Activity in test [2] is less than 150. The Ratio IC50 in test [3] is 1070.

`COc1cccc2cc(C(=O)/C=C/c3cc[n+](Cc4cccc(Cl)c4)cc3)c(=O)oc12.[Cl-]`: the IC50 in test [1] was greater than 25 µg/mL; in test [4] it was 0.56 µM; in test [5], 0.086 µM. Besides, in test [2], the Activity was less than 150. Also, the Ratio IC50 in test [3] was 6.5.

For `COc1cccc2cc(C(=O)/C=C/c3cc[n+](Cc4cccc(Cl)c4Cl)cc3)c(=O)oc12.[Cl-]`, the half-maximal inhibitory concentration (IC50) was greater than 25 µg/mL in test [1], 6.8 µM in test [4] and 0.12 µM in test [5]. The Activity in test [2] is less than 150. Also, in test [3], the Ratio IC50 is 57.

Regarding `COc1cccc2cc(C(=O)/C=C/c3cc[n+](Cc4ccccc4Cl)cc3)c(=O)oc12.[Cl-]`, the figures for the 50% inhibitory concentration (IC50) in test [1], in test [4] and in test [5] were greater than 25 µg/mL, 0.125 µM and 0.00046 µM, respectively. Also, in test [2], the Activity was less than 150. Further, in test [3], the Ratio IC50 was 272.

For the compound `COc1ccc(C[n+]2ccc(/C=C/C(=O)c3cc4cccc(OC)c4oc3=O)cc2)cc1.[Cl-]`, the half-maximal inhibitory concentration (IC50) was greater than 25 µg/mL in test [1], 0.971 µM in test [4] and 1.47 µM in test [5]. The Activity in test [2] is less than 150. In addition, the Ratio IC50 in test [3] is 0.7.

On to `COc1cccc2cc(C(=O)/C=C/c3cc[n+](Cc4ccc(C)cc4)cc3)c(=O)oc12.[Cl-]`, for which the values for the IC50 in test [1], in test [4] and in test [5] were greater than 25 µg/mL, 27 µM and 3.65 µM, respectively. In addition, in test [2], the Activity is less than 150. In test [3], the Ratio IC50 amounted to 7.4.

Turning to `O=C(/C=C/c1cc[n+](Cc2ccc(F)cc2)cc1)c1cc2ccccc2oc1=O.[Cl-]`, the 50% inhibitory concentration (IC50) in test [1] is greater than 25 µg/mL; in test [4], 0.91 µM; in test [5] it was 0.76 µM. In addition, the Activity in test [2] is less than 150. The Ratio IC50 in test [3] turned out to be 1.2.

Turning to `O=C(/C=C/c1cc[n+](Cc2ccccc2F)cc1)c1cc2cc(Br)ccc2oc1=O.[Cl-]`, the IC50 in test [1] was greater than 25 µg/mL; in test [4], 0.489 µM; in test [5] it was 0.00011 µM. Further, the Activity in test [2] was less than 150. Further, the Ratio IC50 in test [3] came out at 4440.

`O=C(/C=C/c1cc[n+](Cc2ccccc2F)cc1)c1cc2ccccc2oc1=O.[Cl-]`: the half-maximal inhibitory concentration (IC50) in test [1] is greater than 25 µg/mL; in test [4], 0.848 µM; in test [5] it was 0.54 µM. Further, in test [2], the Activity was less than 150. In test [3], the Ratio IC50 turned out to be 1.57.

With `COc1cccc2cc(C(=O)/C=C/c3cc[n+](Cc4ccccc4)cc3)c(=O)oc12.[Cl-]`, in test [1], the concentration for half-maximal inhibition (IC50) was greater than 25 µg/mL. Besides, in test [2], the Activity is less than 150.

For `COc1cccc2cc(C(=O)/C=C/c3cc[n+](Cc4c(F)cccc4[N+](=O)[O-])cc3)c(=O)oc12.[Cl-]`, the figures for the IC50 in test [1], in test [4] and in test [5] were greater than 25 µg/mL, 0.685 µM and 0.33 µM, respectively. Besides, the Activity in test [2] was less than 150. Besides, the Ratio IC50 in test [3] turned out to be 2.1.

Consider `COc1cccc2cc(C(=O)/C=C/c3cc[n+](Cc4ccc(Cl)c(Cl)c4)cc3)c(=O)oc12.[Cl-]`, for which the figures for the IC50 in test [1], in test [4] and in test [5] were greater than 25 µg/mL, 5.79 µM and 0.44 µM, respectively. Further, the Activity in test [2] was less than 150. Further, the Ratio IC50 in test [3] was 13.6.
